# Active and inactive are the calls of the source. The calls are words filed in the database; no cut-off is given here.
# Legend:
# [1] = system: MDA-MB-231; assay: Inhibition of cellular respiration in human MDA-MB-231 cells assessed as rate of oxygen consumption; type: functional, cell-based
# In short: (§1)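 Whole-cell oxygen consumption measured with a Clarke-type oxygen electrode during a concentration-response series. Cells in serum-free DMEM/F12 medium at 30 °C.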
# [2] = system: T47D; assay: Inhibition of cellular respiration in human T47D cells assessed as rate of oxygen consumption at 0.001 to 0.1 uM; type: functional, cell-based; in short: as §1
# [3] = system: MDA-MB-231; assay: Reduction in ATP level in human MDA-MB-231 cells after 72 hrs by HPLC-UV analysis; type: functional, cell-based
# In short: (§2)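 5 × 10^5 cells per well seeded in DMEM/F12 with 10% FBS. After 24 h, half the medium replaced with serum-free DMEM/F12 containing compound. After exposure, cells washed in cold DPBS and extracted with cold 0.4 M perchloric acid, then neutralized with K2CO3. ATP quantified by reversed-phase C18 HPLC-UV using 50 mM potassium phosphate pH 6.0/MeOH at 0.7 mL/min.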
# [4] = system: T47D; assay: Reduction in ATP level in human T47D cells after 72 hrs by HPLC-UV analysis; type: functional, cell-based; in short: as §2
# [5] = system: T47D; assay: Reduction in ATP level in human T47D cells after 48 hrs by HPLC-UV analysis; type: functional, cell-based; in short: as §2
# [6] = system: T47D; assay: Reduction in ATP level in human T47D cells at 0.01 to 0.1 uM after 72 hrs by HPLC-UV analysis; type: functional, cell-based; in short: as §2
# [7] = system: T47D; assay: Antiproliferative activity against human T47D cells assessed as cell viability at 0.01 to 0.1 uM after 72 hrs by SRB assay; type: functional
# In short: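 T47D cells grown in DMEM/F12 with 10% FBS and penicillin/streptomycin, then exposed for 72 h in a parallel 96-well viability study. Cells fixed in the wells with no aspiration or wash, stained by sulforhodamine B, and read by OD. % inhibition = [1 − (OD treated/OD medium control)] × 100.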
# [8] = target: Serine/threonine-protein kinase mTOR (Homo sapiens) (UniProt P42345); assay: Inhibition of mTOR-mediated 4E-BP1 phosphorylation on Thr 37/46 in human T47D cells at 0.1 to 1 uM after 30 mins by Western blotting; type: cell-based
# In short: (§3)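 0.8 × 10^6 cells per well exposed for 30 min at 37 °C, 5% CO2, in DMEM/F12 with 5% FBS. Cells washed with cold DPBS and lysed in modified RIPA (pH 7.6) with protease and phosphatase inhibitors. 40 µg protein run on 4–20% SDS-PAGE and blotted. Phospho-site-specific primary antibodies at 1:1,000, HRP anti-rabbit IgG, chemiluminescence on film.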
# [9] = target: Serine/threonine-protein kinase mTOR (Homo sapiens) (UniProt P42345); assay: Inhibition of mTORC1-mediated rpS6 phosphorylation on Ser 235/236 in human T47D cells at 0.1 to 1 uM after 30 mins by Western blotting; type: cell-based; in short: as §3
# [10] = target: Serine/threonine-protein kinase mTOR (Homo sapiens) (UniProt P42345); assay: Inhibition of mTORC1-mediated eIF4E phosphorylation on Ser 209 in human T47D cells at 0.1 to 1 uM after 30 mins by Western blotting; type: cell-based; in short: as §3
# [11] = target: Serine/threonine-protein kinase mTOR (Homo sapiens) (UniProt P42345); assay: Inhibition of mTOR in human T47D cells assessed as eIF2alpha hyperphosphorylation on Ser 51 at 0.1 to 1 uM after 30 mins by Western blotting; type: cell-based; in short: as §3
# [12] = target: Serine/threonine-protein kinase mTOR (Homo sapiens) (UniProt P42345); assay: Inhibition of mTOR in human T47D cells assessed as eEF2 hyperphosphorylation on Ser 56 at 0.1 to 1 uM after 30 mins by Western blotting; type: cell-based; in short: as §3
# [13] = target: Serine/threonine-protein kinase mTOR (Homo sapiens) (UniProt P42345); assay: Inhibition of mTOR-mediated 4E-BP1 phosphorylation on Thr 37/46 in human MDA-MB-231 cells at 0.1 to 1 uM after 30 mins by Western blotting; type: cell-based; in short: as §3
# [14] = target: Serine/threonine-protein kinase mTOR (Homo sapiens) (UniProt P42345); assay: Inhibition of mTOR-mediated rpS6 phosphorylation on Ser 235/236 in human MDA-MB-231 cells at 0.1 to 1 uM after 30 mins by Western blotting; type: cell-based; in short: as §3
# [15] = target: Serine/threonine-protein kinase mTOR (Homo sapiens) (UniProt P42345); assay: Inhibition of mTOR-mediated eIF4E phosphorylation on Ser 209 in human MDA-MB-231 cells at 0.1 to 1 uM after 30 mins by Western blotting; type: cell-based; in short: as §3
# [16] = target: Serine/threonine-protein kinase mTOR (Homo sapiens) (UniProt P42345); assay: Inhibition of mTOR in human MDA-MB-231 cells assessed as eIF2alpha hyperphosphorylation on Ser 51 at 0.1 to 1 uM after 30 mins by Western blotting; type: cell-based; in short: as §3
# [17] = target: Serine/threonine-protein kinase mTOR (Homo sapiens) (UniProt P42345); assay: Inhibition of mTOR in human MDA-MB-231 cells assessed as eEF2 hyperphosphorylation on Ser 56 at 0.1 to 1 uM after 30 mins by Western blotting; type: cell-based; in short: as §3
# [18] = system: MDA-MB-231; assay: Reduction in ATP level in human MDA-MB-231 cells at 0.01 to 0.1 uM after 48 hrs by HPLC-UV analysis; type: functional, cell-based; in short: as §2
# [19] = target: T1, Hypoxia inducible factors; HIF-1-alpha, HIF-2-alpha (Homo sapiens, UniProt Q16665+Q99814); assay: Inhibition of hypoxia-induced HIF1 activation in human T47D cells after 16 hrs by HRE3-TK-luciferase reporter gene assay; type: cell-based
# In short: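 T47D cells carrying the pHRE3-TK-Luc reporter, grown in DMEM/F12 with 10% FBS; HIF-1 induced by hypoxia (1% O2). Activity reported as % inhibition of the induced control, calculated as [1 − (treated/control)] × 100.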
# [20] = target: T1, Hypoxia inducible factors; HIF-1-alpha, HIF-2-alpha; assay: Inhibition of 1, 10-phenanthroline-induced HIF1 activation in human T47D cells after 16 hrs by HRE3-TK-luciferase reporter gene assay; type: cell-based
# [21] = system: T47D; assay: Ratio of IC50 for 1, 10-phenanthroline-induced HIF1 activation in human T47D cells to IC50 for hypoxia-induced HIF1 activation in human T47D cells; type: cell-based
# [22] = target: T1, Hypoxia inducible factors; HIF-1-alpha, HIF-2-alpha; assay: Inhibition of HIF1-mediated induction of Glut-1 mRNA expression in hypoxia-stimulated human T47D cells at 0.3 to 3 uM after 16 hrs by RT-PCR analysis; type: cell-based
# [23] = target: T1, Hypoxia inducible factors; HIF-1-alpha, HIF-2-alpha; assay: Inhibition of HIF1-mediated induction of VEGF mRNA expression in hypoxia-stimulated human T47D cells at 0.3 to 3 uM after 16 hrs by RT-PCR analysis; type: cell-based
# [24] = target: T1, Hypoxia inducible factors; HIF-1-alpha, HIF-2-alpha; assay: Inhibition of HIF1-mediated induction of cellular VEGF protein in hypoxia-stimulated human T47D cells at 0.3 uM after 16 hrs by ELISA; type: cell-based
# [25] = target: T1, Hypoxia inducible factors; HIF-1-alpha, HIF-2-alpha; assay: Inhibition of HIF1-mediated induction of secreted VEGF protein in hypoxia-stimulated human T47D cells at 0.3 uM after 16 hrs by ELISA; type: cell-based
# [26] = target: T1, Hypoxia inducible factors; HIF-1-alpha, HIF-2-alpha; assay: Inhibition of HIF1-mediated induction of cellular VEGF protein in hypoxia-stimulated human T47D cells at 3 uM after 16 hrs by ELISA; type: cell-based
# [27] = target: T1, Hypoxia inducible factors; HIF-1-alpha, HIF-2-alpha; assay: Inhibition of HIF1-mediated induction of secreted VEGF protein in hypoxia-stimulated human T47D cells at 3 uM after 16 hrs by ELISA; type: cell-based
# [28] = target: T1, Hypoxia inducible factors; HIF-1-alpha, HIF-2-alpha; assay: Inhibition of HIF1-mediated induction of Glut-1 mRNA expression in human T47D cells at 3 uM after 16 hrs by RT-PCR analysis under normoxic condition; type: cell-based
# [29] = target: T1, Hypoxia inducible factors; HIF-1-alpha, HIF-2-alpha; assay: Inhibition of HIF1-mediated induction of VEGF mRNA expression in human T47D cells at 3 uM after 16 hrs by RT-PCR analysis under normoxic condition; type: cell-based
# [30] = target: T1, Hypoxia inducible factors; HIF-1-alpha, HIF-2-alpha; assay: Inhibition of HIF1-mediated induction of cellular VEGF protein in human T47D cells at 3 uM after 16 hrs by ELISA under normoxic condition; type: cell-based
# [31] = target: T1, Hypoxia inducible factors; HIF-1-alpha, HIF-2-alpha; assay: Inhibition of HIF1-mediated induction of secreted VEGF protein in human T47D cells at 3 uM after 16 hrs by ELISA under normoxic condition; type: cell-based
# [32] = system: T47D; assay: Inhibition of HIF1alpha protein accumulation under hypoxic condition in human T47D cells at 3 uM after 4 hrs by Western blot analysis; type: functional, cell-based
# [33] = system: T47D; assay: Inhibition of 1, 10-phenanthroline-induced HIF1alpha protein accumulation in human T47D cells at 3 uM after 4 hrs by Western blot analysis; type: functional, cell-based
# [34] = system: T47D; assay: Inhibition of HIF1beta protein accumulation under hypoxic condition in human T47D cells at 3 uM after 4 hrs by Western blot analysis; type: functional, cell-based
# [35] = system: T47D; assay: Inhibition of 1, 10-phenanthroline-induced HIF1beta protein accumulation in human T47D cells at 3 uM after 4 hrs by Western blot analysis; type: functional, cell-based
# [36] = system: T47D; assay: Inhibition of cellular respiration in human T47D cell at 0.03 to 1 uM by oxygen consumption assay; type: functional, cell-based
# In short: (§4)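 Oxygen consumption of intact T47D cells measured with a Clark-type electrode, in serum-free DMEM/F12 at 30 °C.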
# [37] = system: T47D; assay: Inhibition of cellular respiration in human T47D cells at 1 uM by oxygen consumption assay; type: functional; in short: as §4
# [38] = system: T47D; assay: Antiproliferative activity against human T47D cells assessed as cell viability by SRB assay; type: functional, cell-based
# In short: (§5)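 Cells grown in DMEM/F12 with 10% FBS, penicillin and streptomycin; 96-well viability assay, 2-day or 6-day exposure, with medium (5% FBS) and compound renewed after 3 days in the 6-day study. Read by optical density; % inhibition = [1 − (ODtreated/ODcontrol)] × 100 versus medium control.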
# [39] = system: MDA-MB-231; assay: Antiproliferative activity against human MDA-MB-231 cells assessed as cell viability by SRB assay; type: functional, cell-based; in short: as §5
# [40] = system: PC-3; assay: Antiproliferative activity against human PC3 cells assessed as cell viability by SRB assay; type: functional, cell-based; in short: as §5
structure (smiles),measurement,setting,value
C=C(C)[C@H]1Cc2c(ccc3c2O[C@@H]2COc4cc(OC)c(OC)cc4[C@@H]2C3=O)O1 [ROTENONE],inhibition,[1],Dose-dependent effect
same,inhibition,[2],Active
same,Activity,[3],Dose-dependent effect
same,Activity,[4],Dose-dependent effect
same,Activity,[5],Active
same,Activity,[6],Active
same,Activity,[7],50%
same,inhibition,[8],inactive
same,inhibition,[9],inactive
same,inhibition,[10],inactive
same,inhibition,[11],Active
same,Activity,[12],Active
same,inhibition,[13],inactive
same,inhibition,[14],inactive
same,inhibition,[15],inactive
same,Activity,[16],Active
same,Activity,[17],Active
same,Activity,[18],Active
CC(C)=CC(=O)O[C@@H]1CC[C@]2(C)[C@H]3CC[C@]45C[C@]4(CC[C@@H]5[C@@H]4C[C@H]([C@@H]5OC5(C)C)OC4O)[C@]3(C)[C@H](O)C[C@H]2C1(C)C (stereo not given in full) [SKIMMIAREPIN C],IC50,[19],68 nM
same,IC50,[20],5.6 µM
same,Ratio IC50,[21],80
same,inhibition,[22],Active
same,inhibition,[23],Active
same,inhibition,[24],Active
same,inhibition,[25],Active
same,inhibition,[26],Active
same,inhibition,[27],Active
same,inhibition,[28],inactive
same,inhibition,[29],inactive
same,inhibition,[30],inactive
same,inhibition,[31],inactive
same,inhibition,[32],Active
same,inhibition,[33],inactive
same,inhibition,[34],inactive
same,inhibition,[35],inactive
same,inhibition,[36],Dose-dependent effect
same,inhibition at 1 µM,[37],75%
same,Activity,[38],Active
same,Activity,[39],inactive
same,Activity,[40],Active
